Measurements published in ChEMBL document CHEMBL1140540, “Investigating the antiproliferative activity of quinoline-5,8-diones and styrylquinolinecarboxylic acids on tumor cell lines” (Bioorg Med Chem Lett, 2007).

How the values were obtained:
[1] = system: P388; assay: Antiproliferative activity against mouse P388 cells by MTT assay; assay type: functional, cell-based
Method in brief: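 P388 cells in RPMI 1640 with 2 mM L-glutamine, 1.5 g/L NaHCO3, 4.5 g/L glucose, 1.0 mM pyruvate and 10% FBS, at 37 °C in 5% CO2. Plated 24 h before treatment, then exposed 72 h to varying concentrations. MTT 4 h at 37 °C, DMF/SDS lysis, OD570 after 24 h. IC50 from triplicates, 3–7 repeat experiments.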

[2] = Lipophilicity, log K of the compound; assay type: physicochemical; conditions: HPLC
Method in brief: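 Hydrophobicity determined by HPLC.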

[3] = system: SK-N-MC; assay: Antiproliferative activity against human SK-N-MC cells by MTT assay; assay type: functional, cell-based
Method in brief: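 SK-N-MC cells in MEM with 10% (v/v) FBS, 1.0 mM sodium pyruvate, 1% non-essential amino acids, L-glutamine, penicillin/streptomycin and fungizone. Plated 24 h before dosing and exposed 72 h to varying concentrations. MTT added for 4 h at 37 °C, then DMF/SDS lysis, with OD570 read after 24 h. IC50 from triplicate wells, experiments repeated 3–7 times.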

[4] = system: P388; assay: Antiproliferative activity against mouse P388 cells at 0.1 uM by MTT assay; assay type: functional
Method in brief: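 P388 cells in RPMI 1640 with 2 mM L-glutamine, 1.5 g/L NaHCO3, 4.5 g/L glucose, 1.0 mM pyruvate and 10% FBS, at 37 °C in 5% CO2. Plated 24 h before treatment, then 72 h exposure at a single concentration. MTT readout: 4 h MTT, DMF/SDS lysis, OD570 after 24 h. Value expressed as percent inhibition of proliferation.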

For `COc1ccc(/C=C/c2ccc3c([N+](=O)[O-])cc([N+](=O)[O-])c(O)c3n2)cc1`, the IC50 [1] was 79.1 µM.

Work on `CCCC(=O)NC1=CC(=O)c2ccc(C)nc2C1=O` yielded an IC50 [1] of 1.51 µM.

In the case of `CCC(=O)NC1=CC(=O)c2ccc(C)nc2C1=O`, the IC50 [1] is reported as 1.43 µM.

`COc1ccc(/C=C/c2ccc3c([N+](=O)[O-])cc(C(=O)O)c(O)c3n2)cc1` showed an IC50 [1] of 148 µM.

In the case of `O=C(O)c1ccc(C(=O)O)c2nc(/C=C/c3cccc(Cl)c3)ccc12`, the “log K” value [2] is reported as 1.2163 and the IC50 [1] is reported as 114 µM.

In the case of `O=C(O)c1ccc(C(=O)O)c2nc(/C=C/c3ccc(Cl)cc3)ccc12`, the “log K” value [2] is reported as 1.2107 and the IC50 [1] is reported as 110 µM.

For `COC1=CC(=O)c2ccc(C)nc2C1=O`, the “log K” value [2] was 0.0907, the IC50 [3] was 4.26 µM and the IC50 [1] was 6.1 µM.

For `O=C(O)c1ccc2nc(/C=C/c3cccc(Cl)c3)ccc2c1`, the “log K” value [2] was 1.6315 and the IC50 [1] was 110 µM.

In the case of `Cc1ccc2c(n1)C(=O)C(NC(=O)/C=C/c1ccccc1)=CC2=O`, the IC50 [1] is reported as 2.39 µM.

In the case of `O=C(O)c1cccc2nc(/C=C/c3ccccc3O)ccc12`, the “log K” value [2] is reported as 1.255 and the inhibition at 0.1 µM [4] is reported as 30%.

In the case of `O=C(O)c1ccc2nc(/C=C/c3ccc(Cl)cc3)ccc2c1`, the “log K” value [2] is reported as 1.6043 and the IC50 [1] is reported as 116 µM.

Compound `Cc1ccc2c(n1)C(=O)C(N)=CC2=O` has an IC50 [1] of 10.3 µM.

With `O=C(O)c1cccc2ccc(/C=C/c3ccc(Cl)cc3)nc12` the “log K” value [2] was 1.8165 and the IC50 [1] was 15.3 µM.

In the case of `CC(=O)NC1=CC(=O)c2ccc(C)nc2C1=O`, the “log K” value [2] is reported as 0.2227, the IC50 [3] is reported as greater than 6.25 µM and the IC50 [1] is reported as 1.61 µM.

With `O=[N+]([O-])c1cc([N+](=O)[O-])c2cccnc2c1O` the “log K” value [2] was 0.7154, the IC50 [3] was greater than 6.25 µM and the IC50 [1] was 7.14 µM.

For `O=C(O)c1ccc2nc(/C=C/c3ccccc3O)ccc2c1`, the “log K” value [2] was 1.3842 and the IC50 [1] was 51.1 µM.

With `O=C(O)c1cc([N+](=O)[O-])c2ccc(/C=C/c3ccccc3Cl)nc2c1O` the IC50 [1] was 158 µM.

For `O=C(O)c1cccc2nc(/C=C/c3ccc(Br)cc3)ccc12`, the “log K” value [2] was 1.4397 and the IC50 [1] was 109 µM.

`CC(=O)Nc1cc(NC(C)=O)c2ccc(/C=C/c3ccccc3Br)nc2c1OC(C)=O` gave an IC50 [1] of 6.58 µM.

With `O=C(O)c1ccc(C(=O)O)c2nc(/C=C/c3ccccc3Cl)ccc12` the “log K” value [2] was 1.2047 and the IC50 [1] was 114 µM.

`O=[N+]([O-])c1cc([N+](=O)[O-])c2ccc(/C=C/c3ccc(Cl)cc3)nc2c1O` showed an IC50 [1] of 7.14 µM.

For `O=C(O)c1ccc(C(=O)O)c2nc(/C=C/c3ccccc3Br)ccc12`, the “log K” value [2] was 1.2062 and the IC50 [1] was 89.4 µM.

With `COc1cccc(/C=C/c2ccc3c(C(=O)O)ccc(C(=O)O)c3n2)c1` the “log K” value [2] was 1.1811 and the inhibition at 0.1 µM [4] was 25%.

Work on `COc1ccc(/C=C/c2ccc3c(NC(C)=O)cc(NC(C)=O)c(OC(C)=O)c3n2)c(OC)c1` yielded an inhibition at 0.1 µM [4] of 20%.

For `COc1cccc(/C=C/c2ccc3c(C(=O)O)cccc3n2)c1`, the “log K” value [2] was 1.2263 and the IC50 [1] was 100 µM.

For `O=C(O)c1cccc2ccc(/C=C/c3ccccc3O)nc12`, the “log K” value [2] was 1.6787 and the IC50 [1] was 13.6 µM.

With `O=C(O)c1ccc2ccc(/C=C/c3ccccc3O)nc2c1` the “log K” value [2] was 1.3678 and the inhibition at 0.1 µM [4] was 30%.

With `Oc1cccc2ccc(/C=C/c3cccc(Cl)c3)nc12` the “log K” value [2] was 1.5395 and the inhibition at 0.1 µM [4] was 15%.

For `Cc1ccc2c(n1)C(=O)C(NC(=O)CCc1ccccc1)=CC2=O`, the IC50 [1] was 1.44 µM.
